Converted amounts (≈) assume the structure as drawn.
Columns and labels:
FM3A = assay: Tested for in vitro cytostatic activity against murine mammary carcinoma (FM3A); assay type: functional, cell-based; conditions: Mus musculus
Procedure, shortened: (§1)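 Cells seeded at 5 × 10^5/mL (murine L1210 leukemia, FM3A mammary carcinoma) or 7.5 × 10^5/mL (human Molt-4 clone 8, CEM) and exposed to varying compound concentrations. Incubation at 37 °C in humidified CO2 was 2 days for L1210/FM3A and 3 days for Molt-4/CEM. Viable cells were Coulter-counted; IC50 is the concentration reducing viable cell number by 50%. Means of at least two to three determinations.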

Vero [1] = assay: Tested for the antiviral activity against forest virus in simian Vero cells; assay type: functional; conditions: Chlorocebus sabaeus
Procedure, shortened: (§2)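 Confluent E6SM, HeLa or Vero cultures were inoculated with 100 CCID50 of virus and allowed 1 h adsorption. Residual virus was removed, then cells were incubated with compound at 400, 200, 100 … μg/mL. Virus-induced cytopathicity was scored once complete in untreated infected controls. MIC is the minimum inhibitory concentration.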

CCRF-CEM = assay: Tested for in vitro cytostatic activity against CEM cells; assay type: functional, cell-based; conditions: Homo sapiens; procedure, shortened: as §1
E6SM [2] = assay: Tested for the antiviral activity against HSV-2 in human E6SM cells; assay type: functional; procedure, shortened: as §2
MOLT-4 [3] = assay: Tested for in vitro cytostatic activity against human lymphoblast Molt-4 (Clone8); assay type: functional, cell-based; procedure, shortened: as §1
Vero [4] = assay: Tested for the minimum cytotoxic concentration against Vero cells; assay type: functional; conditions: Chlorocebus sabaeus
Procedure, shortened: (§3)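 Uninfected E6SM, HeLa or Vero cultures were incubated with serial compound concentrations (400, 200, 100 … μg/mL). Cytotoxicity was judged as microscopically detectable alteration of normal cell morphology. The value is the minimum concentration causing this alteration.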

Vero [5] = assay: Tested for the antiviral activity against reovirus-1 in simian Vero cells; assay type: functional; conditions: Chlorocebus sabaeus; procedure, shortened: as §2
Vero [6] = assay: Tested for the antiviral activity against Parainfluenza-3 virus in simian Vero cells; assay type: functional; conditions: Chlorocebus sabaeus; procedure, shortened: as §2
L1210 = assay: Tested for in vitro cytostatic activity against murine leukemia L1210; assay type: functional, cell-based; conditions: Mus musculus; procedure, shortened: as §1
E6SM [7] = assay: Tested for the antiviral activity against Vesicular stomatitis virus in human E6SM cells; assay type: functional; procedure, shortened: as §2
E6SM [8] = assay: Tested for the antiviral activity against HSV-1 (KOS) in human E6SM cells; assay type: functional; procedure, shortened: as §2
Vero [9] = assay: Tested for the antiviral activity against Sindbis virus in simian Vero cells; assay type: functional; conditions: Chlorocebus sabaeus; procedure, shortened: as §2
HeLa [10] = assay: Tested for the antiviral activity against Coxsackie B4 virus in human HeLa cells; assay type: functional; procedure, shortened: as §2
E6SM [11] = assay: Tested for the antiviral activity against Vaccinia virus in human E6SM cells; assay type: functional; procedure, shortened: as §2
E6SM [12] = assay: Tested for the minimum cytotoxic concentration against E6SM cells; assay type: functional; conditions: Homo sapiens; procedure, shortened: as §3
HeLa [13] = assay: Tested for the minimum cytotoxic concentration against HeLa cells; assay type: functional; conditions: Homo sapiens; procedure, shortened: as §3
HeLa [14] = assay: Tested for the antiviral activity against Vesicular stomatitis virus in human HeLa cells; assay type: functional; procedure, shortened: as §2
Adenosylhomocysteinase [15] = target: T1, Adenosylhomocysteinase (Homo sapiens, UniProt P23526); assay: Tested for kinetic constant for the inhibition of recombinant human placental S-Adenosyl-L-homocysteine Hydrolase
Target sequence in this assay (P23526 whole entry): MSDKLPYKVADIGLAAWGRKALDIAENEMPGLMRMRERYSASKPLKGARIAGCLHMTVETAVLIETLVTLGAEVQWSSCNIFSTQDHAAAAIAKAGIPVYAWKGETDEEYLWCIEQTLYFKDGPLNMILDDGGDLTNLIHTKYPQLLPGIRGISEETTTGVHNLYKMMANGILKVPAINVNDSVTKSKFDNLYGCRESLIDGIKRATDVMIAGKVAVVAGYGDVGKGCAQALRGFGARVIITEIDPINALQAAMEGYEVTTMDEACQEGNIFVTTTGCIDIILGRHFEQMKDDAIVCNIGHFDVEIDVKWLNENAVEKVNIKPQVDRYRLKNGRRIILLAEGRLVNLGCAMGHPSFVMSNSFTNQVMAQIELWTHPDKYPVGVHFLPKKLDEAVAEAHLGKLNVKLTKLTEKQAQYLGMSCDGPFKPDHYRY

[16] = Tested ratio of kinact to that of Ki
Procedure, shortened: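 Purified recombinant human placental AdoHcy hydrolase (10 nM) preincubated with various inhibitor concentrations for various times at 37 °C, pH 7.2, in 50 mM potassium phosphate with 1 mM EDTA. Residual activity was measured in the synthetic direction by adding Ado and homocysteine for 5 min. The reaction was stopped with perchloric acid and AdoHcy quantified by C-18 HPLC at 258 nm. Ki and kinact were derived from 1/Kapp = 1/kinact + Ki/kinact[I].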

Adenosylhomocysteinase [17] = target: T1, Adenosylhomocysteinase
Target sequence in this assay (P23526 2-432 limits assumed): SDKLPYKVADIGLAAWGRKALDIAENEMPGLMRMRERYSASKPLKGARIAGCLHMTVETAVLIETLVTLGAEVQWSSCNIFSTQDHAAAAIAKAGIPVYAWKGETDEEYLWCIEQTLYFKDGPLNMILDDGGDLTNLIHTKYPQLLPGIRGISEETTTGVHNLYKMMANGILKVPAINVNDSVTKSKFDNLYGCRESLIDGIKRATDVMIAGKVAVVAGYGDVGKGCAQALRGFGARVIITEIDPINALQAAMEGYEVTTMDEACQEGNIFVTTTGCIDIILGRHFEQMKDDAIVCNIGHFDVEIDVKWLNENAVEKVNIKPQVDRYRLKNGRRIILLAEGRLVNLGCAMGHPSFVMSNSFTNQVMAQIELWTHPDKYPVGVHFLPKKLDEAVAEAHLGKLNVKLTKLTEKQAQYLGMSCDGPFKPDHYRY

HeLa [18] = assay: Tested for the antiviral activity against polio-1 virus in human HeLa cells; assay type: functional; procedure, shortened: as §2
MOLT-4 [19] = assay: Tested for in vitro cytostatic activity against Human lymphoblast Molt-4 (Clone8); assay type: functional, cell-based; procedure, shortened: as §1
E6SM [20] = assay: Tested for the antiviral activity against HSV-2 in Human E6SM cells; assay type: functional; procedure, shortened: as §2
HeLa [21] = assay: Tested for the antiviral activity against Coxsackie B4 virus in Human HeLa cells; assay type: functional; procedure, shortened: as §2
Vero [22] = assay: Tested for the minimum cytotoxic concentration on Vero cells; assay type: functional; conditions: Chlorocebus sabaeus; procedure, shortened: as §3
Vero [23] = assay: Tested for the antiviral activity against Parainfluenza-3 virus in Simian Vero cells; assay type: functional; conditions: Chlorocebus sabaeus; procedure, shortened: as §2
E6SM [24] = assay: Tested for the minimum cytotoxic concentration on E6SM cells; assay type: functional; conditions: Homo sapiens; procedure, shortened: as §3
HeLa [25] = assay: Tested for the minimum cytotoxic concentration on HeLa cells; assay type: functional; conditions: Homo sapiens; procedure, shortened: as §3

Compound | IC50 (FM3A) | MIC (Vero [1]) | IC50 (CCRF-CEM) | MIC (E6SM [2]) | IC50 (MOLT-4 [3]) | MCC (Vero [4]) | MIC (Vero [5]) | MIC (Vero [6]) | IC50 (L1210) | MIC (E6SM [7]) | MIC (E6SM [8]) | MIC (Vero [9]) | MIC (HeLa [10]) | MIC (E6SM [11]) | MCC (E6SM [12]) | MCC (HeLa [13]) | MIC (HeLa [14]) | Ki (Adenosylhomocysteinase [15]) | Ratio [16] | K inact (Adenosylhomocysteinase [17]) | further results
Nc1ncnc2c1ncn2[C@@H]1O[C@H](/C=C\Cl)[C@@H](O)[C@H]1O | 164 µM | 70 µg/mL (≈ 235 µM) | 86 µM | > 100 µg/mL | 117 µM | ≥ 100 µg/mL | 70 µg/mL (≈ 235 µM) | > 100 µg/mL | 143 µM | 20 µg/mL (≈ 67.2 µM) | 70 µg/mL (≈ 235 µM) | 20 µg/mL (≈ 67.2 µM) | > 100 µg/mL | 20 µg/mL (≈ 67.2 µM) | ≥ 200 µg/mL | ≥ 200 µg/mL | 70 µg/mL (≈ 235 µM) |  |  |  | 
Nc1ncnc2c1ncn2[C@@H]1O[C@H](/C=C\I)[C@@H](O)[C@H]1O | 43 µM | > 200 µg/mL | 32 µM | > 200 µg/mL | 21 µM | > 200 µg/mL | 100 µg/mL (≈ 257 µM) | > 200 µg/mL | 43 µM | 7 µg/mL (≈ 18 µM) | > 200 µg/mL | > 200 µg/mL | > 200 µg/mL | 20 µg/mL (≈ 51.4 µM) | > 200 µg/mL | > 200 µg/mL | 7 µg/mL (≈ 18 µM) |  |  |  | 
Nc1ncnc2c1ncn2C1O[C@H](/C=C/I)[C@@H](O)[C@H]1O (some centres undefined) | 15 µM | > 200 µg/mL | 26 µM | > 100 µg/mL | 18 µM | ≥ 200 µg/mL | > 200 µg/mL | > 200 µg/mL | 15 µM | 2 µg/mL (≈ 5.14 µM) | > 100 µg/mL | > 200 µg/mL | > 100 µg/mL | 7 µg/mL (≈ 18 µM) | ≥ 200 µg/mL | 200 µg/mL | 7 µg/mL (≈ 18 µM) | 0.096 µM | 0.6 | 0.058 min⁻¹ | 
C=C(Br)[C@H]1OC(n2cnc3c(N)ncnc32)[C@H](O)[C@@H]1O (some centres undefined) | 47 µM |  | 13 µM |  |  |  |  |  | 25 µM |  |  |  |  |  |  |  |  |  |  |  | 
Nc1ncnc2c1ncn2[C@@H]1O[C@H](/C=C/Cl)[C@@H](O)[C@H]1O | 160 µM | > 100 µg/mL | 99 µM | > 200 µg/mL | 80 µM | ≥ 200 µg/mL | > 100 µg/mL | > 200 µg/mL | 139 µM | 70 µg/mL (≈ 235 µM) | > 200 µg/mL | > 100 µg/mL | > 200 µg/mL | 70 µg/mL (≈ 235 µM) | 400 µg/mL | ≥ 200 µg/mL | > 200 µg/mL | 0.11 µM | 0.13 | 0.014 min⁻¹ | MIC (HeLa [18]): > 200 µg/mL
Nc1ncnc2c1ncn2[C@@H]1O[C@H](/C=C\Br)[C@@H](O)[C@H]1O | 134 µM | 150 µg/mL (≈ 438 µM) | 65 µM | > 200 µg/mL | 93 µM | ≥ 200 µg/mL | > 100 µg/mL | 150 µg/mL (≈ 438 µM) | 104 µM | 150 µg/mL (≈ 438 µM) | 70 µg/mL (≈ 205 µM) | 20 µg/mL (≈ 58.5 µM) | > 200 µg/mL | 150 µg/mL (≈ 438 µM) | > 200 µg/mL | > 200 µg/mL | 150 µg/mL (≈ 438 µM) |  |  |  | MIC (HeLa [18]): > 200 µg/mL
Nc1ncnc2c1ncn2[C@@H]1O[C@H](/C=C/Br)[C@@H](O)[C@H]1O | 60 µM | > 100 µg/mL | 56 µM |  |  | ≥ 200 µg/mL | > 100 µg/mL | > 200 µg/mL | 42 µM | 7 µg/mL (≈ 20.5 µM) | 150 µg/mL (≈ 438 µM) | > 100 µg/mL | > 100 µg/mL | 20 µg/mL (≈ 58.5 µM) | ≥ 200 µg/mL | ≥ 200 µg/mL | 7 µg/mL (≈ 20.5 µM) | 0.134 µM | 0.21 | 0.028 min⁻¹ | IC50 (MOLT-4 [19]): 56 µM; MIC (E6SM [20]): > 100 µg/mL
Nc1ncnc2c1ncn2C1O[C@H](/C=C/F)[C@@H](O)[C@H]1O (some centres undefined) | 287 µM |  | 147 µM | 150 µg/mL (≈ 533 µM) | 266 µM | > 200 µg/mL | 70 µg/mL (≈ 249 µM) | 150 µg/mL (≈ 533 µM) | 301 µM | 100 µg/mL (≈ 356 µM) | > 200 µg/mL | 200 µg/mL (≈ 711 µM) |  | 70 µg/mL (≈ 249 µM) | > 200 µg/mL | > 200 µg/mL | > 100 µg/mL | 1.3 µM | 0.008 | 0.01 min⁻¹ | MIC (HeLa [18]): 150 µg/mL (≈ 533 µM); MIC (HeLa [21]): > 100 µg/mL
Cc1ccc(S(=O)(=O)/C=C/[C@H]2OC(n3cnc4c(N)ncnc43)[C@H](O)[C@@H]2O)cc1 (some centres undefined) | 208 µM | > 400 µg/mL | 20 µM |  | 32 µM |  | > 400 µg/mL |  | 54 µM | > 100 µg/mL | 20 µg/mL (≈ 47.9 µM) | > 400 µg/mL | > 400 µg/mL | 20 µg/mL (≈ 47.9 µM) |  |  | > 400 µg/mL |  |  |  | MIC (HeLa [18]): > 400 µg/mL; MCC (Vero [22]): > 400 µg/mL; MIC (E6SM [20]): 20 µg/mL (≈ 47.9 µM); MIC (Vero [23]): > 400 µg/mL; MCC (E6SM [24]): 200 µg/mL; MCC (HeLa [25]): > 400 µg/mL
